The source made the active and inactive calls. No cut-off for these calls is given here.
Experiments:
U-937 = assay: Cytotoxicity against human U937 cells after 24 to 48 hrs by MTT assay; format: functional, cell-based
M14 [1] = assay: Cytotoxicity against human M14 cells after 24 to 48 hrs by MTT assay; format: functional, cell-based
HEK293 = assay: Cytotoxicity against transformed human HEK293 cells after 24 to 48 hrs by MTT assay; format: functional, cell-based
M14 [2] = assay: Induction of apoptosis in human M14 cells assessed as caspase-3 activation at supra cytotoxic IC50 concentration after 16 to 24 hrs by Western blot; format: functional, cell-based
M14 [3] = assay: Induction of cell morphology impairment in human M14 cells assessed as emergence of round and damaged cells at cytotoxic IC50 concentration after 10 hrs by phase contrast microscopy; format: functional, cell-based
Summary of the method: (§1)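 Logarithmically growing M14 cells plated at 10⁵ cells/mL, with compound added after 24 h and vehicle controls alongside. Followed by inverted phase-contrast time-lapse microscopy at 37 °C under 5% CO₂, images taken hourly for up to 72 h. Rounding, blebbing and detachment scored at 10, 24 and 48 h.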

M14 [4] = assay: Induction of cell morphology impairment in human M14 cells at cytotoxic IC50 concentration by phase contrast microscopy; format: functional, cell-based; summary of the method: as §1
M14 [5] = assay: Cell cycle arrest in human M14 cells assessed as accumulation at G2 phase at 3 uM after 24 hrs by flow cytometry; format: functional
Summary of the method: (§2)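 Trypsinized, washed in PBS, stained in the dark at 4 °C for 30 min with 0.1% sodium citrate, 0.1% Triton X-100 and propidium iodide. Analyzed by FACScan flow cytometry. Phase distribution (G0/G1, S, G2/M) given as percentage of cells.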

M14 [6] = assay: Cell cycle arrest in human M14 cells assessed as accumulation at G2/M phase at 3 uM after 24 hrs by flow cytometry; format: functional, cell-based; summary of the method: as §2
M14 [7] = assay: Induction of cell morphology impairment in human M14 cells assessed as cell detachment at cytotoxic IC50 concentration after 48 hrs by phase contrast microscopy
M14 [8] = assay: Induction of apoptosis in human M14 cells at 1 to 5 uM after 24 hrs; format: functional, cell-based
M14 [9] = assay: Cell cycle arrest in human M14 cells assessed as decrease in G0/G1 phase accumulation at 3 uM after 24 hrs by flow cytometry; format: functional; parameters: scale not given: the % may be the effect or the level left; summary of the method: as §2
M14 [10] = assay: Increase in p53 expression in human M14 cells at 3 uM after 24 to 48 hrs by Western blot; format: functional, cell-based
Summary of the method: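 M14 cells (1 × 10⁶ per flask), treated for 24 and 48 h. Lysed in ice-cold 50 mM Tris, 150 mM NaCl, 10 mM EDTA, 1% Triton with protease inhibitors. Equal protein run on 8-12% SDS-PAGE and blotted to nitrocellulose. Cytoplasmic p53 probed overnight at 4 °C, detected by HRP secondary and ECL, with tubulin as loading reprobe.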

M14 [11] = assay: Induction of apoptosis in human M14 cells assessed as PARP cleavage at 0.1 to 0.3 uM after 16 hrs by Western blot; format: functional, cell-based
Summary of the method: (§3)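 M14 cells (1 × 10⁶ per flask) exposed 16 and 24 h, then lysed in ice-cold Triton lysis buffer with protease inhibitors. Equal protein run on 8-12% SDS-PAGE and blotted to nitrocellulose. Probed overnight at 4 °C for cleaved active caspase-3 subunits or PARP cleavage (85 kDa fragment), with HRP secondary and ECL read-out. Tubulin reprobe.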

M14 [12] = assay: Effect on cell cycle progression in human M14 cells at 1 uM after 24 hrs by flow cytometry; format: functional, cell-based
Summary of the method: (§4)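 M14 cells at 2,5 × 10⁵ cells/mL in 12-well plates, treated 24 h (vehicle controls run alongside). Cells were trypsinised, washed in PBS and stained with propidium iodide in 0.1% sodium citrate/0.1% Triton X-100 at 4 °C for 30 min in the dark. FACScan analysis gave the percentage of cells in G0/G1, S and G2/M. Hypodiploid nuclei were scored as apoptotic.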

M14 [13] = assay: Induction of apoptosis in human M14 cells assessed as caspase-3 activation at 0.1 to 0.3 uM after 16 hrs by Western blot; format: functional, cell-based; summary of the method: as §3
M14 [14] = assay: Effect on cell cycle progression in human M14 cells at 0.3 uM after 24 hrs by flow cytometry; format: functional, cell-based; summary of the method: as §4
M14 [15] = assay: Increase in p53 expression in human M14 cells at 0.3 uM after 24 to 48 hrs by Western blot; format: functional, cell-based
Summary of the method: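 M14 cells (1 × 10⁶ per flask) treated 24 and 48 h alongside untreated controls. Lysed in ice-cold Tris/NaCl/EDTA/1% Triton buffer with protease inhibitors. Equal protein run on 8-12% SDS-PAGE and blotted to nitrocellulose. Blocked in milk/Tween-TBS, anti-p53 overnight at 4 °C, HRP secondary, ECL detection. Cytoplasmic p53 read, with tubulin as reprobe.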

| Structure (SMILES) | IC50 (U-937) [µM] | IC50 (M14 [1]) [µM] | IC50 (HEK293) [µM] | also measured |
| --- | --- | --- | --- | --- |
| CN1C(=O)[C@]2(SC[C@H]3C(=O)N(Cc4ccc(Cl)cc4)C(=O)N32)c2ccccc21 | 2.91 | 2.47 | 2.11 | – |
| O=C1[C@@H]2CS[C@]3(C(=O)Nc4ccc(Br)cc43)N2C(=O)N1Cc1ccc(Cl)cc1 | 5.01 | 7.06 | 7.13 | – |
| CC1(C)CCC(N2C(=O)[C@@H]3CS[C@]4(C(=O)Nc5ccc(Br)cc54)N3C2=O)CC1 | > 40 | > 40 | > 40 | – |
| COc1cc(CN2C(=O)[C@@H]3CS[C@]4(C(=O)Nc5ccccc54)N3C2=O)cc(OC)c1OC | 2.51 | 4.73 | 3.8 | – |
| O=C1[C@@H]2CS[C@]3(C(=O)Nc4ccccc43)N2C(=O)N1Cc1ccccc1 | 3.9 | 10.6 | 4.8 | – |
| COc1cc(CN2C(=O)[C@@H]3CS[C@]4(C(=O)N(C)c5ccccc54)N3C2=O)cc(OC)c1OC | 5.7 | 7.66 | 6.01 | – |
| CN1C(=O)[C@]2(SC[C@H]3C(=O)N(Cc4ccccc4)C(=O)N32)c2ccccc21 | 2.89 | 6.37 | 3.98 | – |
| O=C1[C@@H]2CS[C@]3(C(=O)N(C(=O)c4ccccc4)c4ccccc43)N2C(=O)N1Cc1ccc(Cl)cc1 | 3.12 | 3.25 | 3.5 | – |
| COc1cc(CN2C(=O)[C@@H]3CS[C@]4(C(=O)Nc5ccc(C)cc54)N3C2=O)cc(OC)c1OC | 2.06 | 2.4 | 2.04 | Activity (M14 [2]): inactive; Activity (M14 [3]): Active; Activity (M14 [4]): Active; Activity (M14 [5]): 47%; Activity (M14 [6]): Active; Activity (M14 [7]): Active; Activity (M14 [8]): inactive; Activity (M14 [9]): 20% |
| CN1C(=O)[C@]2(SC[C@H]3C(=O)N(C4CCC(C)(C)CC4)C(=O)N32)c2ccccc21 | > 40 | > 40 | > 40 | – |
| O=C1[C@@H]2CS[C@]3(C(=O)Nc4ccc(Br)cc43)N2C(=O)N1Cc1ccccc1 | 7.58 | 12 | 8.48 | – |
| CCCC(=O)N1C(=O)[C@]2(SC[C@H]3C(=O)N(Cc4ccc(Cl)cc4)C(=O)N32)c2ccccc21 | 2.1 | 2.04 | 2.01 | – |
| O=C1[C@@H]2CS[C@]3(C(=O)N(C(=O)c4ccc(Cl)cc4)c4ccccc43)N2C(=O)N1Cc1ccc(Cl)cc1 | 2.61 | 3.37 | 5.01 | – |
| COc1cccc2c1C(=O)c1c(O)c3c(c(O)c1C2=O)C[C@@](O)(C(=O)CO)C[C@@H]3O[C@H]1C[C@H](N)[C@H](O)[C@H](C)O1 [DOXORUBICIN] | 0.8 | 1 | 0.9 | – |
| CCCC(=O)N1C(=O)[C@]2(SC[C@H]3C(=O)N(Cc4cc(OC)c(OC)c(OC)c4)C(=O)N32)c2cc(C)ccc21 | 4.1 | 7.4 | 4.42 | – |
| COc1cc(CN2C(=O)[C@@H]3CS[C@]4(C(=O)N(C(=O)c5ccccc5)c5ccc(C)cc54)N3C2=O)cc(OC)c1OC | 4.31 | 7.84 | 4.22 | – |
| Cc1ccc(CN2C(=O)[C@@H]3CS[C@]4(C(=O)N(C)c5ccccc54)N3C2=O)cc1 | 16.8 | 31.8 | 10.7 | – |
| Cc1ccc2c(c1)[C@@]1(SC[C@H]3C(=O)N(Cc4ccc(Cl)cc4)C(=O)N31)C(=O)N2 | 3.31 | 6.65 | 3.88 | Activity (M14 [10]): Active |
| Cc1ccc(CN2C(=O)[C@@H]3CS[C@]4(C(=O)Nc5ccc(C)cc54)N3C2=O)cc1 | 2.77 | 3.39 | 3.01 | – |
| Cc1ccc2c(c1)[C@@]1(SC[C@H]3C(=O)N(Cc4ccccc4)C(=O)N31)C(=O)N2 | 2.09 | 3.88 | 3.3 | – |
| COc1cc(CN2C(=O)[C@@H]3CS[C@]4(C(=O)N(C(=O)c5ccc(C)cc5)c5ccc(C)cc54)N3C2=O)cc(OC)c1OC | 2.42 | 5.95 | 3.81 | – |
| Cc1ccc(CN2C(=O)[C@@H]3CS[C@]4(C(=O)Nc5ccc(Br)cc54)N3C2=O)cc1 | 6.23 | 10.2 | 7.61 | – |
| Cc1ccc(CN2C(=O)[C@@H]3CS[C@]4(C(=O)Nc5ccccc54)N3C2=O)cc1 | 5.91 | 13.3 | 4.53 | – |
| COc1cc(CN2C(=O)[C@@H]3CS[C@]4(C(=O)N(C(=O)c5ccc(Cl)cc5)c5ccc(C)cc54)N3C2=O)cc(OC)c1OC | 3.11 | 8.14 | 4.71 | – |
| COc1cc(CN2C(=O)[C@@H]3CS[C@]4(C(=O)Nc5ccc(Br)cc54)N3C2=O)cc(OC)c1OC | 5.02 | 11 | 9.31 | – |
| CC1(C)CCC(N2C(=O)[C@@H]3CS[C@]4(C(=O)Nc5ccccc54)N3C2=O)CC1 | 2.61 | 7.07 | 4.22 | – |
| Cc1ccc(C(=O)N2C(=O)[C@]3(SC[C@H]4C(=O)N(Cc5ccc(Cl)cc5)C(=O)N43)c3ccccc32)cc1 | 2.01 | 2.08 | 2.5 | – |
| O=C1[C@@H]2CS[C@]3(C(=O)Nc4ccccc43)N2C(=O)N1Cc1ccc(Cl)cc1 | 0.87 | 0.53 | 0.44 | Activity (M14 [11]): Active; Activity (M14 [3]): Active; Activity (M14 [4]): Active; Activity (M14 [12]): inactive; Activity (M14 [7]): Active; Activity (M14 [13]): Active; Activity (M14 [14]): inactive; Activity (M14 [15]): Active |
| Cc1ccc2c(c1)[C@@]1(SC[C@H]3C(=O)N(C4CCC(C)(C)CC4)C(=O)N31)C(=O)N2 | 12.5 | 19.1 | 16 | – |

Reference: ChEMBL document CHEMBL1629533, “Identification of the spiro(oxindole-3,3'-thiazolidine)-based derivatives as potential p53 activity modulators” (J Med Chem, 2010)
